Measurements reported in ChEMBL document CHEMBL1938261, “Discovery of novel α7 nicotinic acetylcholine receptor ligands via pharmacophoric and docking studies of benzylidene anabaseine analogs” (Bioorg Med Chem Lett, 2012).

Columns and labels:
[1] = target: T1, Neuronal acetylcholine receptor; alpha4/beta2 (Homo sapiens, UniProt P17787+P43681); test: Displacement of [3H]epibatidine from human alpha4beta2 nAchR expressed in SH-EP1 cells at 5 uM; format: cell-based
Summary of the method: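 Percent inhibition of control [3H]-epibatidine binding to human α4β2 expressed in SH-EP1 cells, with test compound at 5 μM. Reported ± standard error, with replicate number per value.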

[2] = Displacement of [3H]methyllycaconitine from rat alpha7 nAchR in rat hippocampal membrane; format: cell membranes, Hippocampus
Summary of the method: (§1)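 α7 sites on rat hippocampal membranes, labelled with [3H]-methyllycaconitine. Inhibition of binding measured over a seven-point dose-response curve, with replicates averaged at each point. IC50 taken by least-squares non-linear regression against log concentration. Ki given ± standard error, with replicate number per value.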

[3] = (§2) Partial agonist activity at rat alpha7 nAchR by patch clamp assay; format: functional
Rattus norvegicus = species on record: Rattus norvegicus; test: as §2; format: functional
[4] = target: T1, Neuronal acetylcholine receptor; alpha4/beta2; test: Displacement of [3H]epibatidine from human alpha4beta2 nAchR expressed in SH-EP1 cells; format: cell-based
Summary of the method: as §1, with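 “Human α4β2 heterologously expressed in SH-EP1 cells,” for “α7 sites on rat hippocampal membranes,”, “[3H]-epibatidine.” for “[3H]-methyllycaconitine.”, “reported” for “given”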

[5] = target: Neuronal acetylcholine receptor; alpha3/beta4 (Homo sapiens) (UniProt P30926+P32297); test: Displacement of [3H]epibatidine from human alpha3beta4 nAchR expressed in SH-SY5Y cells at 5 uM; format: cell-based
Summary of the method: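 Radioligand displacement using [3H]-epibatidine on SH-SY5Y cell membranes (ganglion-type nicotinic receptors). Compounds tested at 5 μM; percent inhibition of control radioligand binding reported, with the number of replicates given for each result.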

T1 sequence (P17787 whole entry): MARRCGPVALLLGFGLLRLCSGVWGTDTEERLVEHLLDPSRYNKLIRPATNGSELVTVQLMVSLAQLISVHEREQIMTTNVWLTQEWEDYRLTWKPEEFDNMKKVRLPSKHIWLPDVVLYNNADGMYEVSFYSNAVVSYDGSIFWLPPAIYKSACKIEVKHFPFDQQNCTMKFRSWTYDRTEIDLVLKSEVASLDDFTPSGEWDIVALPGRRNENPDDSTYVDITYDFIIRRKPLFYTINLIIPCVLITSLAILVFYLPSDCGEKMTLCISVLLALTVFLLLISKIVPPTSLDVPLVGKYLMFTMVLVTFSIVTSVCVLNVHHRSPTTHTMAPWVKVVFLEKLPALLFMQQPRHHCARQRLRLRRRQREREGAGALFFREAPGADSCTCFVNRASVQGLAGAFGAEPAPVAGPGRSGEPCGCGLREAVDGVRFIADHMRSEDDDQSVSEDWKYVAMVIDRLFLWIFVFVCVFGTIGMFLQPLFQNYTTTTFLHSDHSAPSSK
T1 sequence (P43681 whole entry): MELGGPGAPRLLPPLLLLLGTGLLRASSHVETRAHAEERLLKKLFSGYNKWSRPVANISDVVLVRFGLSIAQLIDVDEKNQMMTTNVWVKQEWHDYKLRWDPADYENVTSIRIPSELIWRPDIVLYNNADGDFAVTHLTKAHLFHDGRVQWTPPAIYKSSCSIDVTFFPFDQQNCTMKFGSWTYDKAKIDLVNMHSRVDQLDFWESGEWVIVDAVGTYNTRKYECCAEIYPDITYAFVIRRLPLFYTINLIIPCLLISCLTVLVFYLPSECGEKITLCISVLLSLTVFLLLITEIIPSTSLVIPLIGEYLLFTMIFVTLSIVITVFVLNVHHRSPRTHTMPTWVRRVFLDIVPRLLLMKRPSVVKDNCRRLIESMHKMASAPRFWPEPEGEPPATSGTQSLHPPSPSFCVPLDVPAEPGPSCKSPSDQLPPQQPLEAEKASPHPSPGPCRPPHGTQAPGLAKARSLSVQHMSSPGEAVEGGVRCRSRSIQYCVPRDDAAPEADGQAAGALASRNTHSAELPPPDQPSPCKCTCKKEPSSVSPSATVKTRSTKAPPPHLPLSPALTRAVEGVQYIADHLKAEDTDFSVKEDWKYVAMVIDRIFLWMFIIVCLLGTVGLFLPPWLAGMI

| SMILES | inhibition [1] [%] | Ki [2] [nM] | also measured |
| --- | --- | --- | --- |
| O=C1NCC2(CN3CCC2CC3)NC(=O)C1c1ccccc1 (stereo not given) | 2 |  |  |
| c1ccc2oc(C3=NC4(CN3)CN3CCC4CC3)cc2c1 (stereo not given) | 4 |  |  |
| COc1ccc(C2=NCC3(CN4CCC3CC4)NC(=O)C2)cc1 (stereo not given) | 42 | 42 |  |
| COc1cccc(C2=NCC3(CN4CCC3CC4)NC(=O)C2)c1 (stereo not given) | 12 | 87 |  |
| Oc1c(C2=NC3(CN2)CN2CCC3CC2)oc2ccccc12 (stereo not given) | 32 | 7 | EC50 [3]: 600 nM; Emax (Rattus norvegicus): 53% |
| c1ccc(C2=NC3(CN2)CN2CCC3CC2)cc1 (stereo not given) | 11 |  |  |
| Oc1ccccc1C1=NC2(CN1)CN1CCC2CC1 (stereo not given) | 4 | 290 |  |
| COc1ccccc1C1=NCC2(CN3CCC2CC3)NC(=O)C1 (stereo not given) | 7 | 110 |  |
| COc1ccc(/C=C2\CCCN=C2c2cccnc2)c(OC)c1 [GTS-21] |  | 1300 | Ki [4]: 51 nM |
| Nc1c(C2=NC3(CN2)CN2CCC3CC2)oc2ccccc12 (stereo not given) | 9 | 120 |  |
| O=C1CC(c2ccco2)=NCC2(CN3CCC2CC3)N1 (stereo not given) | 14 | 150 |  |
| C1=NCC2(CN3CCC2CC3)NC=C1c1ccccc1 (stereo not given) | 6 |  |  |
| COc1cc(O)ccc1/C=C1\CCCN=C1c1cccnc1 | 97 |  | inhibition [5]: 75% |
| O=C1CC(c2ccc(Br)s2)=NCC2(CN3CCC2CC3)N1 (stereo not given) | 62 | 77 |  |
| O=C1CC(c2cccs2)=NCC2(CN3CCC2CC3)N1 (stereo not given) | 20 | 58 |  |
| OC1=CC(c2ccccc2)=NCC2(CN3CCC2CC3)N1 (stereo not given) | 15 | 140 |  |
